Test system: MS2 coat protein
Assay: apparent Kd, MS2 coat protein; higher = weaker binding; RNA-MaP array; FMN 200 µM where present
Summary of the method: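 On Illumina sequencing-chip clusters, designs were transcribed by stalled E. coli RNA polymerase and titrated with SNAP-549-labelled MS2 coat protein (0.7 or 1.5 nM, doubling to 3 µM), without and then with constant ligand, in 100 mM Tris-HCl pH 7.5, 80 mM KCl, 4 mM MgCl2, BSA, DTT, yeast tRNA and Tween-20. Apparent Kd is the median of filtered per-cluster curve fits to green signal normalised to red-channel RNA signal and control-cluster median Fmax.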

[1] = designed as: ON switch for flavin mononucleotide, no ligand
[2] = ligand present: flavin mononucleotide, designed as: ON switch for flavin mononucleotide
[3] = designed as: OFF switch for flavin mononucleotide, no ligand
[4] = ligand present: flavin mononucleotide, designed as: OFF switch for flavin mononucleotide

| Sequence | apparent Kd [1] [nM] | apparent Kd [2] [nM] | apparent Kd [3] [nM] | apparent Kd [4] [nM] |
| --- | --- | --- | --- | --- |
| GACAAACAUGAGGAUCACCCAUGUUCAGACGAACAAGGAUAUGUGUGGAAACCAUACUAUACAGAAGGUGUCUGUC | 48.6 | 31.1 |  |  |
| AUCAGCUCGUCAGGAUAUACGUCACUGCGCCAGCAGUGUGGUAAGAUCACAUGAGGAUCACCCAUGUAGAAGGGACGAGCUGAU |  |  | 15 | 242 |
| AGUUGGCGAGGAUAUACAUGAGGAUCACCCAUGUGAGAGAAAAAAAGGAGAAAAAAAAGUAGAAGGCGCUGACA |  |  | 37.5 | 120 |
| GGAUAUGUCGUCUACAUGAGGAUCACCCAUGUUGAUAAACAUGAGGAUAUUGAUAAGAAUUGUAUCGAGAAGGUAUGUAGGUCC | 106 | 89.5 |  |  |
| UGAUAGGACAGAGGAUAUACGUGCUAGAGAUACUAGCAAAGUUUCUUGACAUGAGGAUCACCCAUGUAGAAGGCUGUCCUAUCU |  |  | 5.74 | 12.3 |
| GGUACUCAAAGAGUACCAAUACGAACAUGAGGAUCACCCAUGUAGGAUAUGCUACUCAAAGAGUAGCAGAAGGACAUGUGCCCU |  |  | 60.5 | 608 |
| UUGAUAAGGAGAGGAUAUUGACAUGAGGAUCACCCAUGUACAUGGGAGUGUUUACUGAAUUCUUACGAGAAGGCUUACAUAUUU |  |  | 245 | 166 |
| CUUCGUAUAGAGGAUAUAGGUUACUACGGUAUCCUAGAAGGCUGUACAUGAGGAUCACCCAUGUACUUCAGAUC |  |  | 12.9 | 16.1 |
| GGAGCACAUGAAUACAUGAGGAUCACCCAUGUCGAAUGAUAUGAGGAUAUGCAUCGGAAAACGAUGUAGAAGGCAUAGUGCUCC | 60 | 11.4 |  |  |
| UGUUGUUUAGGAUAUACAUGAGGAUCACCCAUGUGACAAAAAUAUUUUACAAAACCAUGUAGAAGGAAAUGGCA |  |  | 22.3 | 48.2 |
| ACAUGUUAUACAGGAUAUGUUAUACAAUAAUCAAUCAGUUAUUAUGAUUUUACAGAAGGGUAUACAUGAGGAUCACCCAUGUUA |  |  | 31.5 | 33.8 |
| GUCAGCUCGUGAGGAUAUACAUCACUGCUUCGGCAGUGUAUUAAGAGCACAUGAGGAUCACCCAUGUAGAAGGCACGAGCUGAU |  |  | 16.3 | 24.1 |
| CGCUACUGCCAGAAGGACAUGAGGAUCACCCAUGUAGGAUAUGGGUGACGAGGACCAGUGUAGAGAAACUACGCUACAGUAGCG | 89.4 | 47.5 |  |  |
| AAAACCUCAUGAGGAUAUCCAACAUGAGGAUCACCCAUGUUAGUCUCAGUACCAGGUACUAGAGAGGAGAAGGCAUGCCAGGGC | 78.6 | 27.5 |  |  |
| UAUACUUACGAAGGAUAUGGUUACAUGAGGAUCACCCAUGUAUGUAUAUUGAUCUUGUAUUUUAACCAGAAGGUCGUGAGUAUA |  |  | 143 | 114 |
| UUCAGCUCGUGAGGAUAUACAUGUGCUGGAAACAGCAUUAUAUUUUUCACAUGAGGAUCACCCAUGUAGAAGGCACGAGCUGAG |  |  | 15.7 | 27.3 |
| AAAAGUACAGGAUAUACAUGAGGAUCACCCAUGUAGAAAGGAAGUGUAAAAAAAAAGUGUAGAAGGGUGCAUGA |  |  | 33.1 | 27.9 |
| GGGCGUGAAGGAUAUACAUGAGGAUCACCCAUGUGGGAGGAGAAUGGUGAGGAGGCUGGUAGAAGGUCAGGAGG |  |  | 47.9 | 45.8 |
| AGCACGAAAGUGCAACGAUGUACGAGAAGGACAUGAGGAUCACCCAUGUAAGCAGUAACUGCAAUGUAGGAUAUCGUACAUCGA |  |  | 8.41 | 12 |
| UGUUGUAUUACAGGAUAUCUAUUAUUUUUACUUAGAGAAGGGUAUUCACAUGAGGAUCACCCAUGUAUAUACGAGGAAGUUGUG | 54.2 | 56 |  |  |
| AGCGGCGCGGGCCACCGCAGGACCAGAAGGACAUGAGGAUCACCCAUGUAGCAGAACAGGGCGGUGUAGGAUAUGGCAGGCUCG |  |  | 22.5 | 51.6 |
| UGAUCAAAUGUCAGGAUAUGCUGUUGUAAUCAACAGCAGAAGGGACAUGAGGAUCACCCAUGUCUUGUCGAUUU |  |  | 12.9 | 37.3 |
| GUGGAACAUGAGGAUCACCCAUGUGAGGAUAUAGGUUUUUGGGAAAAACUAGGAGAAACUAGAAGGCGCAAGAA |  |  | 29.4 | 27.6 |
| GAGAAGAGGGAAGGAUAUACAUGAGGAUCACCCAUGUAGAUAGGUUUAAUAGGUUGUUGUAGUUUGUAGAAGGUCCGGUUUGUU |  |  | 17.8 | 16.7 |
| CGUAUGGACAGAGGAUAUGCCGAUAGGAUCUACUAUCGAAGAAUCCUCACAUGAGGAUCACCCAUGUAGAAGGCUGUCCAUACU |  |  | 8.15 | 36.3 |
| AUACUUAAUGAAGGAUAUCUCAGCAUAAACCUGAGAGAAGGUCAUUGUUACAUGAGGAUCACCCAUGUUGUAGUUAAUGGGUAA |  |  | 421 | 413 |
| CGCCUGUGAGGAUAUCCAUCUGGAUCAGACUAGAUCCUGAUGGAGAAGGCACAUGAGGAUCACCCAUGUCGGCG |  |  | 23.1 | 22.4 |
| GUUUACGCGGAAGGAUAUACAUUUGACAUCUUGAUGCGCGCAAUACUCACAUGAGGAUCACCCAUGUAGAAGGUCUGCGAAAGA |  |  | 15.1 | 24.9 |

| Sequence | apparent Kd [1] [nM] | apparent Kd [2] [nM] | apparent Kd [3] [nM] | apparent Kd [4] [nM] |
| --- | --- | --- | --- | --- |
| AUUUGAAUCGUAGGAUAUCGCUUAAAUUUAACACGAGAAGGACGAACAUGAGGAUCACCCAUGUAUCAUGGUGUAGAUAAUUUG |  |  | 82.5 | 353 |
| UUAUUAUGUGUAGGAUAUGCAUAUUAUUAUUAUGCAGAAGGACAUGAGGAUCACCCAUGUAUAUUGUUAUUAUAUAUUAUAUAU |  |  | 11.5 | 16.7 |
| AGUAAACAUGAGGAUCACCCAUGUGGUGGCCCAUGAGGAUAUCCAUGCGCAAUACGCAUAGGAGAAGGCAUAGCCA | 62 | 123 |  |  |
| UGUCGGAGCAGAGGAUAUUACAUGAGGAUCACCCAUGUAUGAGCCAAUAGCUGGAAACAGCAAUGUAAGAAGGCUGCUCCGACA |  |  | 19.1 | 206 |
| GGCUUAAACACAGGAUAUGGCCUCAGAGUAAGGCCAGAAGGGUGAAGUUCUCAUACAUGAGGAUCACCCAUGUCAAGGAGGCUA | 521 | 204 |  |  |
| GCAGGUUUACGAGGAUAUGGGUGGUACGAACAUGAGGAUCACCCAUGUUUCCCAGAAGGCGUAGCCUAACAAAGAGAACAGGAG | 418 | 22.2 |  |  |
| AACCUCGGAGGAUAUACCUACCGAUUCACAAGUGUCACAUCACAUGAGGAUCACCCAUGUAGAAGGUCGAGGCG |  |  | 30 | 97.1 |
| UUGCUGCGGAAGUUCGGCUCUCGCGAGGAUAUACCUACAGGGCCACAUGAGGAUCACCCAUGUACGUAGAAGGCGCGACAGAAA |  |  | 15.8 | 48 |
| CCCACGCAUGAGAAGGGACAGGCGUGCAAUUCGACAUGAGGAUCACCCAUGUCAGGAUAUCAGUUAAGGUGGGCAGAACCAAUG |  |  | 16.9 | 76.7 |
| GUAGCACAAGCAAAUGUAACAUGAGGAUCACCCAUGUGUUAUGAGGAUAUGGAUGUGAAGUUAAUCCAGAAGGCAUUAUGCUAC | 25.2 | 13.2 |  |  |
| GCAUGCGUUCGAGGAUAUCGGUGAGAAACGGAACGAGAAGGCGAUCGAAUGUCUCAUAUUAUGAACAUGAGGAUCACCCAUGUA | 514 | 131 |  |  |
| CAUUAACAUGAGGAUCACCCAUGUGAGGAUAUGAUAUUACUAGGACGGCUGUGAUCAAUCAGAAGGCACAUCUU |  |  | 25 | 30 |
| UGUUACUAGGGAGGAUAUGGGAAGAUACAUGAGGAUCACCCAUGUUUAAGAAUGCCGAGAGGCAACUAGAAGGCCCUAGUACCU | 354 | 23.1 |  |  |
| GUGUACAGAGGAUAUACAGGAGCAUGGAAACAUGCAACCUCACAUGAGGAUCACCCAUGUAGAAGGCUGUACAC |  |  | 154 | 81.3 |
| GUUAUAAAGGUAGGAUAUAGUAUUAUAAUUAAAUUAGAAGGAUCUCACAUGAGGAUCACCCAUGUAAGAGGAUCACCCAUGUAG |  |  | 20.7 | 15.9 |
| UUCCGGCAUGUAGGAUAUGGAUCCGAUUAGGAUUUAGAAGGACAUGAGGAUCACCCAUGUGCAUUUAAUUAGUCAUUACCGUUU |  |  | 41.6 | 86.5 |
| AGUAUGCACGCAGGAUAUACAUGAGGAUCACCCAUGUGGAACAGUGUAGUACUAGUUGAUCCUCAGUAGAAGGGCGGUCGAAUA |  |  | 44.2 | 56.6 |
| UCUGCUCGAGGAUAUACAUGAGGAUCACCCAUGUAUCCCAGAAGCAUGGCCUCAGGAUGUAGAAGGCGACGCUA |  |  | 14.1 | 18.5 |
| GGUCCACAUGAGGAUCACCCAUGUCAGGAUAUACACGGCACUAUAAUAAGUGCCACCCGUAGAAGGGACGCUGG |  |  | 17.2 | 38.5 |
| GGACGUCACAUUAACAUGAGGAUCACCCAUGUCAAAAGACAUGAGGAUAUGGAUCCGAAAAGGAUCCAGAAGGCAUGGACGUCC | 555 | 36.6 |  |  |
| CGGGCACAUGAGGAUCACCCAUGUCAGGAUAUCGGCCGGCGGCCGCCGGGCCGCCGGCCGAGAAGGGACGCCCG |  |  | 16.4 | 18.7 |
| UAAUCUCAGAUAGGAUAUAUAGGAUAACUUAAGACCUAACAUGAGGAUCACCCAUGUGAUUAUUCGUAGAAGGAUCAAUGACCC | 189 | 200 |  |  |
| AAGAGUACAGGAUAUACAUGAGGAUCACCCAUGUGAAAAUUAAGUGGCGUACCACAAAGUAGAAGGGUACUGGA |  |  | 22.4 | 50.8 |
| GACUGCUGAGGAUAUACAUGAGGAUCACCCAUGUGCUUCAGUAUCGAAAGAUACAUUGGUAGAAGGUGGUAGUC |  |  | 13.4 | 21.4 |
| ACAUGAGGAUCACCCAUGUUCACAUAGGAUAUUGAUUUUAUUGGUUUUAGAAUAGUAAUUAACCUCAAGAAGGAUGCCAGUUCU | 14 | 11.2 |  |  |
| GAUGCACAUGAGAAGGCGAUCAUGAAACAUGAUCGAGGAUAUCAUGUAAACAUGAGGAUCACCCAUGUAUGGGUAAAGUGCAUC | 446 | 32 |  |  |
| GCCUUACAUGAGGAUCACCCAUGUCAGGAUAUGUCAGAGUAGGUAAAACACCACUCUAAUAGAAGGGACAUGCA |  |  | 16.8 | 28.6 |
